According to ChEMBL document CHEMBL1153851, “(+/-)-3,4-Dihydroxy-8,9-methylenedioxypterocarpan and derivatives: cytotoxic effect on human leukemia cell lines” (Eur J Med Chem, 2009):

What was measured:
[1] = Cytotoxicity against human K562-Lucena 1 cells assessed as cell viability after 72 hrs by MTT assay; assay type: functional, cell-based; settings: K562-Lucena 1, 72 h
Outline: (§1)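 Cells were kept in RPMI 1640 with 5 × 10^-5 M β-mercaptoethanol, 25 mM Hepes (pH 7.4) and 10% heat-inactivated FCS. Daudi received 20% FCS, and Lucena I received 60 nM vincristine to maintain resistance. Cells were seeded at 2 × 10⁴ cells/mL with compound (0.1–50) for 72 h at 37 °C, 5% CO₂. MTT (5 mg/mL stock) was added for 3 h, formazan was dissolved in DMSO, and A490 was read. Triplicate points; mean of ≥3 experiments.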

Daudi = assay: Cytotoxicity against human Daudi cells assessed as cell viability after 72 hrs by MTT assay; assay type: functional, cell-based; outline: as §1
K562 = assay: Cytotoxicity against human K562 cells assessed as cell viability after 72 hrs by MTT assay; assay type: functional, cell-based; settings: K562, 72 h; outline: as §1
Jurkat = assay: Cytotoxicity against human Jurkat cells assessed as cell viability after 72 hrs by MTT assay; assay type: functional, cell-based; outline: as §1
HL-60 = assay: Cytotoxicity against human HL60 cells assessed as cell viability after 72 hrs by MTT assay; assay type: functional, cell-based; settings: HL-60, 72 h; outline: as §1
[2] = Toxicity against PHA-activated human peripheral lymphocytes assessed as cell viability after 72 hrs by MTT assay; assay type: cell-based, Lymphocyte
Outline: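 PBMC from healthy-volunteer heparinized blood were isolated by Ficoll-Hypaque gradient and resuspended at 10⁶ cells/mL in supplemented RPMI 1640. They were stimulated with PHA and exposed to compound at 2.5–10 µM for 72 h. Controls received diluent without PHA. Viability was read by MTT. Triplicate points; mean ± SD of ≥3 experiments.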

Structure (SMILES)	IC50 [1]	IC50 (Daudi)	IC50 (K562)	IC50 (Jurkat)	IC50 (HL-60)	IC50 at 72 h [2]
Oc1ccc2c(c1O)OC[C@@H]1c3cc4c(cc3O[C@H]21)OCO4	3.7 µM	2.8 µM	3 µM	7.6 µM	2.1 µM	–
Oc1cc2c(cc1O)[C@@H]1Oc3cc4c(cc3[C@@H]1CO2)OCO4	> 50 µM	–	> 20 µM	–	> 20 µM	–
O=C1C=CC2=C(OC[C@@H]3c4cc5c(cc4O[C@H]23)OCO5)C1=O (racemic)	–	0.9 µM	–	–	–	2.4 µM
COc1cc2c(cc1O)[C@H]1COc3c(ccc(O)c3O)[C@H]1O2 (racemic)	> 20 µM	–	> 10 µM	–	6.4 µM	–
Oc1ccc2c(c1)OC[C@@H]1c3cc4c(cc3O[C@H]21)OCO4 [(+)-MAACKIAIN]	> 50 µM	–	> 50 µM	–	> 50 µM	–
